These results are taken from ChEMBL document CHEMBL1671866, “Genotyping as a tool for antibiotic resistance surveillance of Neisseria gonorrhoeae in New Caledonia: evidence of a novel genotype associated with reduced penicillin susceptibility” (2008).

≈ marks a conversion by molar mass, not a printed value.

What all share (type): functional
Assay [1] relates to Neisseria gonorrhoeae. The experiment in a line: Antibacterial activity against Neisseria gonorrhoeae assessed as susceptible isolates by disk agar diffusion method. An outline of the steps:
(§1)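 Clinical isolates were collected from sexually transmitted infections in New Caledonia over nearly 3 years. They were tested in vitro against conventional antibiotics by disk agar diffusion. Archival chromosomally mediated resistant isolates and 12 reference strains served as controls: WHO-C, -G, -L, -M, -O, -P and 07QA-01 to 07QA-06.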

For assay [2], the system named is Neisseria gonorrhoeae. The experiment in a line: Antibacterial activity against Neisseria gonorrhoeae harboring GS gene by disk agar diffusion method. An outline of the steps: (§2)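 Clinical N. gonorrhoeae isolates from sexually transmitted infections in New Caledonia, collected over about 3 years. Susceptibility to conventional antibiotics was tested by disk agar diffusion, and beta-lactamase production by nitrocefin discs. Archival chromosomally mediated resistant isolates and WHO reference strains (WHO-C, -G, -L, -M, -O, -P; 07QA-01 to -06) served as controls.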

The subject of assay [3] is Neisseria gonorrhoeae. The experiment in a line: Antibacterial activity against Neisseria gonorrhoeae harboring wild-type GA and Asp-345a insertion in penA genes by Etest method. The method, boiled down:
(§3)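 Penicillin G MIC (µg/ml) by E-test gradient strip on chocolate agar plus PolyVitex, read where the inhibition zone meets the strip. Test organisms were clinical gonococcal isolates from New Caledonia, grouped by genotype. Archival chromosomally mediated resistant isolates and 12 WHO reference strains served as controls.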

Assay [4] relates to Neisseria gonorrhoeae. The experiment in a line: Antibacterial activity against Neisseria gonorrhoeae harboring GS A102S mutant gene by disk agar diffusion method. The method, boiled down:
as §2

Assay [5] deals with Neisseria gonorrhoeae. The experiment in a line: Antibacterial activity against Neisseria gonorrhoeae harboring ponA L421P mutant gene by disk agar diffusion method. An outline of the steps:
as §2

Assay [6] deals with Neisseria gonorrhoeae. The experiment in a line: Antibacterial activity against Neisseria gonorrhoeae harboring porB1b and DA G101D mutant genes by disk agar diffusion method. The method, boiled down: as §2
Assay [7] has as its system Neisseria gonorrhoeae. The experiment in a line: Antibacterial activity against Neisseria gonorrhoeae harboring Asp-345a insertion in penA and porB1a genes by Etest method. The method, boiled down: as §3
In assay [8] the test system is Neisseria gonorrhoeae. The experiment in a line: Antibacterial activity against Neisseria gonorrhoeae harboring wild-type penA and GS A102S mutant genes by Etest method. The method, boiled down:
as §3

For assay [9], the system named is Neisseria gonorrhoeae. The experiment in a line: Antibacterial activity against Neisseria gonorrhoeae harboring wild-type GA and wild-type penA genes by Etest method. The method, boiled down: as §3
Assay [10] has as its system Neisseria gonorrhoeae. The experiment in a line: Antibacterial activity against Neisseria gonorrhoeae harboring wild-type penA and DA G101D mutant genes by Etest method. An outline of the steps:
as §3

Assay [11] has as its system Neisseria gonorrhoeae. The experiment in a line: Antibacterial activity against Neisseria gonorrhoeae harboring wild-type GA gene by disk agar diffusion method. The method, boiled down: as §2
For assay [12], the system named is Neisseria gonorrhoeae. The experiment in a line: Antibacterial activity against Neisseria gonorrhoeae harboring wild-type penA and porB1a genes by Etest method. The method, boiled down:
as §3

Assay [13] has as its system Neisseria gonorrhoeae. The experiment in a line: Antibacterial activity against Neisseria gonorrhoeae assessed as intermediate-resistant isolates by disk agar diffusion method. The method, boiled down:
as §2

Assay [14] concerns Neisseria gonorrhoeae. The experiment in a line: Antibacterial activity against Neisseria gonorrhoeae harboring Asp-345a insertion in penA and DA G101D mutant genes by Etest method. The method, boiled down: as §3
Assay [15] relates to Neisseria gonorrhoeae. The experiment in a line: Antibacterial activity against Neisseria gonorrhoeae harboring porB1a gene by disk agar diffusion method. The method, boiled down: as §2
Assay [16] relates to Neisseria gonorrhoeae. The experiment in a line: Antibacterial activity against Neisseria gonorrhoeae by disk agar diffusion method. The method, boiled down: as §1
In assay [17] the test system is Neisseria gonorrhoeae. The experiment in a line: Antibacterial activity against Neisseria gonorrhoeae harboring wild-type ponA gene by disk agar diffusion method. An outline of the steps:
as §2

Assay [18] has as its system Neisseria gonorrhoeae. The experiment in a line: Antibacterial activity against Neisseria gonorrhoeae harboring KD gene by disk agar diffusion method. The method, boiled down: as §2

Consider `CC1(C)S[C@@H]2[C@H](NC(=O)Cc3ccccc3)C(=O)N2[C@H]1C(=O)O` [PENICILLIN G], for which the Activity was 60.1% in the assay on Neisseria gonorrhoeae [1] and 39.9% in the assay on Neisseria gonorrhoeae [13]. For the same compound, the MIC was 0.63 µg/mL (≈ 1.88 µM) against Neisseria gonorrhoeae [2]; 0.081 µg/mL (≈ 0.242 µM) in the assay with Neisseria gonorrhoeae [3]; 0.155 µg/mL (≈ 0.464 µM) in the assay on Neisseria gonorrhoeae [4]; 0.059 µg/mL (≈ 0.176 µM) against Neisseria gonorrhoeae [5]; 0.016 µg/mL (≈ 0.0478 µM) with Neisseria gonorrhoeae [6]; 0.07 µg/mL (≈ 0.209 µM) against Neisseria gonorrhoeae [7]. Further, the MIC against Neisseria gonorrhoeae [8] is 0.156 µg/mL (≈ 0.467 µM); with Neisseria gonorrhoeae [9] it was 0.017 µg/mL (≈ 0.0508 µM); against Neisseria gonorrhoeae [10], 0.016 µg/mL (≈ 0.0478 µM); in the assay with Neisseria gonorrhoeae [11], 0.037 µg/mL (≈ 0.111 µM); in the assay on Neisseria gonorrhoeae [12], 0.011 µg/mL (≈ 0.0329 µM); against Neisseria gonorrhoeae [14], 0.133 µg/mL (≈ 0.398 µM). In addition, the MIC stood at 0.031 µg/mL (≈ 0.0927 µM) in the assay with Neisseria gonorrhoeae [15], 0.064 µg/mL (≈ 0.191 µM) in the assay with Neisseria gonorrhoeae [16], 0.067 µg/mL (≈ 0.2 µM) in the assay with Neisseria gonorrhoeae [17] and 1 µg/mL (≈ 2.99 µM) against Neisseria gonorrhoeae [18].
